The record followed here is ChEMBL document CHEMBL3414528, “Novel naftopidil-related derivatives and their biological effects as alpha1-adrenoceptors antagonists and antiproliferative agents” (Eur J Med Chem, 2015).

Activity calls are given as the source filed them. The calls are words filed in the database; no cut-off is given here.

Test [1] is described as follows: Induction of apoptosis in human PC3 cells assessed as upregulation of caspase3 level after 24 hrs by Western blotting analysis. It counts as functional, cell-based. Particulars: PC-3. The gist of the method: (§1)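 PC-3 cells exposed for 24 h to 0, 1, 5, 10, 20 or 30 μM; Bax, Bcl-2 and activated caspase-3 measured by Western blot, reported as Bax/Bcl-2 value.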
A short description of test [2]: Cell cycle arrest in human PC3 cells assessed as accumulation at S phase at 15 uM after 24 hrs by propidium iodide staining-based flow cytometry (reference value: 27.26%). It counts as functional. Particulars: PC-3. Put shortly:
(§2)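 PC-3 cells given compound at 5, 10, 15, 20 or 30 μM, or 0.1% DMSO vehicle, for 24 h; stained with propidium iodide and analysed by flow cytometry for G0/G1, S and G2/M fractions.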

Test [3] is described as follows: Cell cycle arrest in human PC3 cells assessed as accumulation at S phase at 5 uM after 24 hrs by propidium iodide staining-based flow cytometry (reference value: 27.26%). In kind it is functional. Particulars: PC-3. Put shortly: as §2
The nature of test [4]: Cell cycle arrest in human PC3 cells assessed as accumulation at G0/G1 phase at 10 uM after 24 hrs by propidium iodide staining-based flow cytometry (reference value: 39.20%). In kind it is functional. Particulars: PC-3. The gist of the method: as §2
Test [5] in a line: Cell cycle arrest in human PC3 cells assessed as accumulation at S phase at 30 uM after 24 hrs by propidium iodide staining-based flow cytometry (reference value: 27.26%). In kind it is functional. Particulars: PC-3. Put shortly:
as §2

The subject of test [6] is PC-3. In words: Induction of apoptosis in human PC3 cells assessed as total apoptotic cells at 5 uM after 24 hrs by annexin V/propidium iodide staining-based flow cytometry. In kind it is functional. The gist of the method: (§3)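 Phosphatidylserine exposure in PC-3 cells after 24 h at 0, 5, 10, 20 or 30 μM, by Alexa Fluor 488 annexin V/PI double staining and flow cytometry; early apoptotic = AV+/PI−, late apoptotic or dead = AV+/PI+.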

Test [7] relates to PC-3. In words: Antiproliferative activity against human PC3 cells assessed as reduction in cell viability at 1.5 to 100 uM by WST-8 assay in presence of 50 uM of norepinephrine. In kind it is functional, cell-based. Put shortly:
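PC-3 cells treated with compound at 100, 75, 50, 25, 12.5, 6.25, 3.0 and 1.5 μM alone or together with norepinephrine (20 or 50 μM); viability by WST-8. Mean ± SEM, two-way ANOVA with post-hoc tests.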

Test [8] can be described thus: Induction of apoptosis in human PC3 cells assessed as upregulation of Bax expression after 24 hrs by Western blotting analysis. It counts as functional, cell-based. Particulars: PC-3. Put shortly: as §1
Test [9] is described as follows: Cytotoxicity against human PC3 cells after 48 hrs by WST-8 assay. In kind it is functional, cell-based. Particulars: PC-3, 48 h.
In test [10] the test system is PC-3. In words: Induction of apoptosis in human PC3 cells assessed as late apoptotic cells at 20 uM after 24 hrs by annexin V/propidium iodide staining-based flow cytometry (reference value: 2.1%). It counts as functional. Put shortly: as §3
Test [11] relates to PC-3. In words: Induction of apoptosis in human PC3 cells assessed as early apoptotic cells at 20 uM after 24 hrs by annexin V/propidium iodide staining-based flow cytometry (reference value: 5.7%). It counts as functional. Put shortly: as §3
For test [12], the system named is PC-3. In words: Induction of apoptosis in human PC3 cells assessed as total apoptotic cells at 20 uM after 24 hrs by annexin V/propidium iodide staining-based flow cytometry. In kind it is functional. The gist of the method:
as §3

For test [13], the system named is PC-3. In words: Induction of apoptosis in human PC3 cells assessed as total apoptotic cells at 10 uM after 24 hrs by annexin V/propidium iodide staining-based flow cytometry. It counts as functional. The gist of the method:
as §3

The subject of test [14] is PC-3. In words: Induction of apoptosis in human PC3 cells assessed as late apoptotic cells at 30 uM after 24 hrs by annexin V/propidium iodide staining-based flow cytometry (reference value: 2.1%). It counts as functional. The gist of the method:
as §3

The target in test [15] is T1, Alpha-1B adrenergic receptor (Rattus norvegicus, UniProt P15823).
T1 sequence (P15823 whole entry): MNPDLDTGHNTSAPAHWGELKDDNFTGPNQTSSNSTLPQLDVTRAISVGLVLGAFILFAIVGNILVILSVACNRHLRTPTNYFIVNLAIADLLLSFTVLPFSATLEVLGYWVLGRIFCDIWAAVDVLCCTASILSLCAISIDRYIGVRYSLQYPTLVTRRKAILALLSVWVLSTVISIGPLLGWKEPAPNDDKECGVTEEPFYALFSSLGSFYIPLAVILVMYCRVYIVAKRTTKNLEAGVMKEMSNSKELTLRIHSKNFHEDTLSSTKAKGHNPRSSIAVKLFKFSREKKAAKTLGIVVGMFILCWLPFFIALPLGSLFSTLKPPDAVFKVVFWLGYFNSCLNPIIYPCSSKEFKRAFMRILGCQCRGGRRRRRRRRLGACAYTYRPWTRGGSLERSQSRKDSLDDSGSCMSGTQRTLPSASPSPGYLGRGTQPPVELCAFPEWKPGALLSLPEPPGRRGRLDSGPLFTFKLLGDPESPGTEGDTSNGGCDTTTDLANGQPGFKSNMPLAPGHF
In words: Antagonist activity at Sprague-Dawley rat spleen adrenergic alpha-1B receptor after 20 mins. Particulars: read-out: pA2 (converted). The gist of the method: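 Isolated rat tissues (prostatic vas deferens, spleen, thoracic aorta) contracted with cumulative norepinephrine; concentration-response curves recorded in presence of increasing antagonist concentrations, antagonism read as rightward curve shift. Mean ± SEM of five to eight separate experiments.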

The next test relates to LNCaP. In words: Cytotoxicity against human LNCAP cells after 48 hrs by WST-8 assay. In kind it is functional, cell-based.
Test [16] can be described thus: Cell cycle arrest in human PC3 cells assessed as accumulation at G2/M phase at 20 uM after 24 hrs by propidium iodide staining-based flow cytometry (reference value: 33.04%). It counts as functional. Particulars: PC-3. Put shortly: as §2
For another test, the species on record is Rattus norvegicus. In words: Selectivity ratio for Sprague-Dawley rat prostatic vas deferens adrenergic alpha-1A receptor to Sprague-Dawley rat spleen adrenergic alpha-1B receptor.
A short description of test [17]: Cell cycle arrest in human PC3 cells assessed as accumulation at G2/M phase at 5 uM after 24 hrs by propidium iodide staining-based flow cytometry (reference value: 33.04%). In kind it is functional. Particulars: PC-3. The gist of the method: as §2
Test [18] is described as follows: Cell cycle arrest in human PC3 cells assessed as accumulation at G2/M phase at 15 uM after 24 hrs by propidium iodide staining-based flow cytometry (reference value: 33.04%). In kind it is functional. Particulars: PC-3. The gist of the method: as §2
Test [19] can be described thus: Cell cycle arrest in human PC3 cells assessed as accumulation at G0/G1 phase at 20 uM after 24 hrs by propidium iodide staining-based flow cytometry (reference value: 39.20%). In kind it is functional. Particulars: PC-3. The gist of the method:
as §2

In test [20] the test system is PC-3. In words: Induction of apoptosis in human PC3 cells assessed as early apoptotic cells at 5 uM after 24 hrs by annexin V/propidium iodide staining-based flow cytometry (reference value: 5.7%). In kind it is functional. Put shortly:
as §3

For the compound `COc1ccccc1N1CCN(CCCNC(=O)c2cc3ccccc3n2Cc2ccccc2)CC1`, the Activity result in [1] is “Dose-dependent effect”; in [2], 14.5%; in test [3], 23.7%; in test [4], 58.5%; in [5] it was 20.9%; in the test on PC-3 [6], 23.7%. The Activity result was “Dose-dependent effect” in test [8]; 17.8% with PC-3 [10]; 44.9% in the test with PC-3 [11]; 62.7% in the test on PC-3 [12]; 51.1% in the test on PC-3 [13]; 32.6% with PC-3 [14]. Further, the Activity in test [16] was found to be 16.2%; in test [17], 33.5%; in test [18], 14.9%; in test [19], 61.6%; in the test on PC-3 [20], 20.2%. Also, the outcome in the test with PC-3 [7] was inactive. Moreover, the figures for the IC50 (in [9]; in the test with LNCaP) were 15.7 µM and 25.5 µM, respectively. Moreover, in [15], the Kb was 141 nM. Besides, in the test listed under Rattus norvegicus, the Ratio was 19.1.
